Assay [1] relates to Mus musculus. As to the kind of experiment: Tested for change in body weight from onset to termination at dose of 5 mg/kg. Type of assay: functional. In outline:
(§1)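 Female CD-1 mice inoculated ip with 0.1 mL of 10^7 Sarcoma 180 ascites cells/mL. Drug in 0.9% NaCl with 5% ethanol and Tween 80, serially diluted in saline, given ip once daily for 6 days starting 24 h after implantation. Dose based on mean starting weight. Controls received saline. Weight change recorded from day 0 to day 7, as % change.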

Assay [2] deals with Mus musculus. Kind of assay: Tested for change in body weight from onset to termination at dose of mg/kg. It counts as functional. In outline: as §1
For assay [3], the system named is Mus musculus. As to the kind of experiment: Tested for mean survival time treated animal not surviving 50 days as a percentage at dose of 0.31 mg/kg. Type of assay: functional. A digest of the protocol:
(§2)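 Female CD-1 mice, Sarcoma 180 ascites, 0.1 mL of 10^7 cells/mL given ip. Drug in 0.9% NaCl, 5% ethanol, Tween 80, serially diluted with saline. Dosed ip at 0.5 mL daily for 6 days from 24 h post-implant; daily dose based on starting mean weight. T/C is the mean survival of treated mice dying before 50 days vs controls. Survivors are those alive ≥50 days out of those treated.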

Assay [4] deals with Mus musculus. Kind of assay: Tested for mean survival time treated animal not surviving 50 days as a percentage at dose of 0.63 mg/kg. Type of assay: functional. In outline: as §2
The test system of assay [5] is Mus musculus. Kind of assay: Tested for mean survival time treated animal not surviving 50 days as a percentage at dose of 1.25 mg/kg. It counts as functional. In outline:
as §2

Assay [6] relates to Mus musculus. Kind of assay: Tested for mean survival time treated animal not surviving 50 days as a percentage at dose of 10 mg/kg. It counts as functional. A digest of the protocol: as §2
The test system of assay [7] is Mus musculus. As to the kind of experiment: Tested for mean survival time treated animal not surviving 50 days as a percentage at dose of 2.5 mg/kg. Type of assay: functional. A digest of the protocol: as §2
Assay [8] has as its system Mus musculus. Kind of assay: Tested for mean survival time treated animal not surviving 50 days as a percentage at dose of 5 mg/kg. It counts as functional. In outline:
as §2

The test system of assay [9] is Mus musculus. Kind of assay: Tested for change in body weight from onset to termination at dose of 0.63 mg/kg. It counts as functional. In outline:
as §1

Assay [10] has as its system Mus musculus. As to the kind of experiment: Tested for change in body weight from onset to termination at dose of 1.25 mg/kg. Type of assay: functional. A digest of the protocol:
as §1

Assay [11] relates to Mus musculus. As to the kind of experiment: Tested for change in body weight from onset to termination at dose of 10 mg/kg. It counts as functional. In outline: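 Tumor-bearing mice were dosed ip once daily for 6 consecutive days from 24 h after ip tumor implantation; saline controls. Each group was weighed on day 7, the day after the last injection, and the change from the implantation day (day 0) was expressed as % body-weight change, used as a toxicity measure.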

Assay [12] deals with Mus musculus. As to the kind of experiment: Tested for change in body weight from onset to termination at dose of 2.5 mg/kg. Type of assay: functional. A digest of the protocol: as §1
Assay [13] concerns Mus musculus. Kind of assay: Tested for number of animal surviving at least 50 days out of 10 animal treated at dose of 1.25 mg/kg. Type of assay: functional. In outline: as §2
For assay [14], the system named is Mus musculus. Kind of assay: Tested for number of animal surviving at least 50 days out of 15 animal treated at dose of 2.5 mg/kg. It counts as functional. In outline: as §2
For assay [15], the system named is Mus musculus. Kind of assay: Tested for number of animal surviving at least 50 days out of 15 animal treated at dose of 5 mg/kg. It counts as functional. In outline:
as §2

The subject of assay [16] is Mus musculus. Kind of assay: Tested for number of animal surviving at least 50 days out of 5 animal treated at dose of 0.31 mg/kg. It counts as functional. A digest of the protocol:
as §2

Assay [17] has as its system Mus musculus. Kind of assay: Tested for number of animal surviving at least 50 days out of 5 animal treated at dose of 0.63 mg/kg. It counts as functional. In outline: as §2
Assay [18] concerns Mus musculus. Kind of assay: Tested for number of animal surviving at least 50 days out of 5 animal treated at dose of 10 mg/kg. Type of assay: functional. In outline: as §2
Assay [19] can be described thus: Tested for inhibition of growth of sarcoma 180 cells in culture. It counts as functional, cell-based. To be noted: Mus musculus. A digest of the protocol: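 Sarcoma 180 cells in suspension in Fischer's medium with 10% horse serum and penicillin/streptomycin, seeded at 10^4 cells/mL. Drug added from 10× stocks in 10% Me2SO/PBS, final 1–100 μM. Control cultures contained 1% Me2SO. Triplicate Coulter counts at 24, 48 and 72 h. IC50 read from a plot of inhibition of cell-number increase at 72 h versus concentration.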

Molecules are shown by their SMILES.

The values below come from ChEMBL document CHEMBL1121449, “Synthesis and antineoplastic activity of hydroquinone dialdehydes” (J Med Chem, 1980).

The IC50 is the midpoint of a concentration-inhibition curve. A lower IC50 goes with higher potency.

As for `O=Cc1ccccc1C=O` [ORTHO-PHTHALALDEHYDE], the Activity in the assay on Mus musculus [1] is -2%; with Mus musculus [2], 15%; in the assay with Mus musculus [3], 121%; with Mus musculus [4] it was 193%; with Mus musculus [5] it was 176%; in the assay with Mus musculus [6] it was 43%. In addition, the Activity with Mus musculus [8] was 99%; in the assay with Mus musculus [9] it was 5%; with Mus musculus [10] it was 4%; in the assay with Mus musculus [11], -3%; in the assay on Mus musculus [12] it was 0%. In addition, the “Mean survival time, treated vs control (T/C)” value in the assay on Mus musculus [7] is recorded as 154%. The Survivors in the assay on Mus musculus [13] stood at 1; in the assay on Mus musculus [14] it was 0; in the assay with Mus musculus [15] it was 0; in the assay on Mus musculus [16], 0; with Mus musculus [17] it was 0; in the assay with Mus musculus [18], 0. In assay [19], this molecule yielded an IC50 of 12 µM.
